ED50, Activity and Ki data for three molecules are collected here from ChEMBL document CHEMBL1147082 (Proc Natl Acad Sci U S A, 2007).

The source made the active and inactive calls. No cut-off for these calls is given here.

In data set [1] the target is T1, Glucocorticoid receptor (Homo sapiens) (UniProt P04150).
T1 sequence (whole entry): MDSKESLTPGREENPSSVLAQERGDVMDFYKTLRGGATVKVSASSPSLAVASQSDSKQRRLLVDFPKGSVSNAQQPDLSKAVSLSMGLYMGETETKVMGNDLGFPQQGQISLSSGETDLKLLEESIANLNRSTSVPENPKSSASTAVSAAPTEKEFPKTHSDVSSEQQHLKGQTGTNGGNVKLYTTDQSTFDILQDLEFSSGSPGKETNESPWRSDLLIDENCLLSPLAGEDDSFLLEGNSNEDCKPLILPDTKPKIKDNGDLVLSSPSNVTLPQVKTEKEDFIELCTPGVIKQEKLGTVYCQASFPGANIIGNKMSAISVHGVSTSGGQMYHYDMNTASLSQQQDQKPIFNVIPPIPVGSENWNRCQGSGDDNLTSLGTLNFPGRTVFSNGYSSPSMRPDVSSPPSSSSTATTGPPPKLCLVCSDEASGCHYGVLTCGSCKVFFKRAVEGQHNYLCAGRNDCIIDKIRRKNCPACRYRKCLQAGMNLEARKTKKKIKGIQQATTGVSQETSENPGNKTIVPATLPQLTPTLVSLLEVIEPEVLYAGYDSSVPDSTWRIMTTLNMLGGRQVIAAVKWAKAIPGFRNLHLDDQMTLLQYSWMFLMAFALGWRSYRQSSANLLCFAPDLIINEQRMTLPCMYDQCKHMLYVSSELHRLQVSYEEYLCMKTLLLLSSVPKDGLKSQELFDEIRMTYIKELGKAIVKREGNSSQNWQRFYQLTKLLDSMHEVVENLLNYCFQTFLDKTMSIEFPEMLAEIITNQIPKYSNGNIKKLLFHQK
The following applies: CV-1.

For data set [2], the species on record is Mus musculus. The data set is described as follows: Toxicity in Swiss-Webster mouse assessed as increase in body fat after 28 days relative to control. In kind it is organism-based. The following applies: in vivo, 672 h. The gist of the method: (§1)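 Male Swiss–Webster mice, three months old, singly housed, 12-h light cycle, chow ad libitum. Oral treatment for 28 days with vehicle or 3, 10, 30 mg/kg. Percentage body fat measured by DEXA, compared against vehicle controls.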

The subject of data set [3] is Mus musculus. As to the kind of experiment: Toxicity in Swiss-Webster mouse assessed as decrease in bone formation at 30 mg/kg after 28 days. Conditions: in vivo, 672 h. In kind it is organism-based. Set-up: dose 30 mg/kg. The gist of the method:
(§2)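 Male Swiss–Webster mice, three months old, singly housed on standard chow, dosed orally for 28 days (vehicle; 3, 10, 30 mg/kg). Alizarin red 30 mg/kg s.c. at baseline DXA and calcein 15 mg/kg s.c. at final DXA for labeling. Tibial cortical histomorphometry under epifluorescence. Periosteal BFR = double-labeled surface × MAR/periosteal perimeter.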

A further data set concerns the target T2, Progesterone receptor (Homo sapiens, UniProt P06401).
T2 sequence (P06401 whole entry): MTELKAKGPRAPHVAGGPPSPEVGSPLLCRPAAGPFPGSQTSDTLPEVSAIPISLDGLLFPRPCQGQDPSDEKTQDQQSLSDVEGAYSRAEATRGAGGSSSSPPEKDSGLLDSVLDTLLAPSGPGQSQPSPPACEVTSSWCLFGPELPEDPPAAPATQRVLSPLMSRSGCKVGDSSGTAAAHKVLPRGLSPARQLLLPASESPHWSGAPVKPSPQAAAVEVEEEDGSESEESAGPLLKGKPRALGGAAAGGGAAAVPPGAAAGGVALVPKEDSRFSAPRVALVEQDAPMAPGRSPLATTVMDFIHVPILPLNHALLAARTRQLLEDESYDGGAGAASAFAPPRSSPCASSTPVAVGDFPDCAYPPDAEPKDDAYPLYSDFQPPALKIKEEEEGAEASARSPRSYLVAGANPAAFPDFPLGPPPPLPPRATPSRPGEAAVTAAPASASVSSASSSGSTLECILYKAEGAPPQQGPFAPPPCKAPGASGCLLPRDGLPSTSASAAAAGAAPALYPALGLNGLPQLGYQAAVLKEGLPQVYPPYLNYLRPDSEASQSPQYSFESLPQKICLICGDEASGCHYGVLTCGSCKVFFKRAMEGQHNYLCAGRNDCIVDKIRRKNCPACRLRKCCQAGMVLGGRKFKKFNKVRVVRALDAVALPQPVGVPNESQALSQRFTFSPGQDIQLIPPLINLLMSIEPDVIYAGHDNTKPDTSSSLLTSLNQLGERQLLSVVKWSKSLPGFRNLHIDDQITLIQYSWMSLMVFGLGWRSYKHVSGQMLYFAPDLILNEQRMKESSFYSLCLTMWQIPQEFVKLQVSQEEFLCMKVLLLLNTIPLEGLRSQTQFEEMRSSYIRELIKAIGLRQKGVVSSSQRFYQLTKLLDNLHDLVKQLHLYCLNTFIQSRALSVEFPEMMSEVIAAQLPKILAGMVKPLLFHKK
The data set is described as follows: Binding affinity to human recombinant progesterone-A receptor expressed in SF9 cells. The gist of the method: (§3)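 Receptor source: extracts of SF-9 insect cells infected with recombinant baculovirus expressing the indicated receptor. Affinity was measured in a labeled-hormone binding assay.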

A further data set has as its target T3, Androgen receptor (Homo sapiens, UniProt P10275).
T3 sequence (P10275 whole entry): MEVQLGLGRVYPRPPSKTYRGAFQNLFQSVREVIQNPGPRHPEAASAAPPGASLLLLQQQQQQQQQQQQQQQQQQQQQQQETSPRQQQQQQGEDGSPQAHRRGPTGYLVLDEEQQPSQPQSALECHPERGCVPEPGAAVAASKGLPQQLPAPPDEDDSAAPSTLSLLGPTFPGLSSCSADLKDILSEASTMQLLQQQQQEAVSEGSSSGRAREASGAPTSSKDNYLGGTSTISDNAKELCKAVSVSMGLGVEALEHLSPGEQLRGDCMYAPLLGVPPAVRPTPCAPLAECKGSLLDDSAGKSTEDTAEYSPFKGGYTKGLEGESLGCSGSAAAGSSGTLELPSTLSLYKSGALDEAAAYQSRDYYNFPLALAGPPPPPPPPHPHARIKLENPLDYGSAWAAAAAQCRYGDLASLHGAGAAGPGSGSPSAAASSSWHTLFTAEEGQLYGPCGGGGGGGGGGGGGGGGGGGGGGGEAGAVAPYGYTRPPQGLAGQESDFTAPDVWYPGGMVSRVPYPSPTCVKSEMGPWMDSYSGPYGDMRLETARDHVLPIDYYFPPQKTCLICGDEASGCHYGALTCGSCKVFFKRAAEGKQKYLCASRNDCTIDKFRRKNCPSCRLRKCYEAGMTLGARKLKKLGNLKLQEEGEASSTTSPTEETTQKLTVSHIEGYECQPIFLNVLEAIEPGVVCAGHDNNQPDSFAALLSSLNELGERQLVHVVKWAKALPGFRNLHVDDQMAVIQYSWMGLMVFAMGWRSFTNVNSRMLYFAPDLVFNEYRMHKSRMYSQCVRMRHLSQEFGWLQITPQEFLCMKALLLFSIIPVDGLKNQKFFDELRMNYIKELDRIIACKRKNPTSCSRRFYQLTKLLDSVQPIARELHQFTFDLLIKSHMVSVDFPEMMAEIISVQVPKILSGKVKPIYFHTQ
The data set is described as follows: Binding affinity to human recombinant androgen receptor expressed in SF9 cells. The gist of the method:
as §3

Data set [4] concerns Mus musculus. The data set is described as follows: Inhibition of collagen-induced arthritis in DBA/1 mouse at less than 3 mg/kg, po after 15 days. In kind it is functional, organism-based. More on the design: dose 3 mg/kg. The gist of the method: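 Female DBA/1 mice, 6–8 weeks old, acclimatized 10 days. Bovine type II collagen (stored at 4 mg/ml in 0.01 M acetic acid) with complete Freund's adjuvant given intradermally at tail base on days 1 and 7. Daily oral gavage days 17–31 (15 days). Limbs scored 0–4 for clinical arthritis signs; 10 mice/group. One-way ANOVA with Fisher's LSD, P < 0.05.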

Data set [5] concerns Mus musculus. The data set is described as follows: Toxicity in Swiss-Webster mouse assessed as decrease in bone formation at 3 mg/kg after 28 days. The class given is organism-based. Set-up: dose 3 mg/kg. The following applies: in vivo, 672 h. The gist of the method:
as §2

For data set [6], the system named is Mus musculus. The data set is described as follows: Toxicity in Swiss-Webster mouse assessed as decrease in bone formation at 10 mg/kg after 28 days. The class given is organism-based. Set-up: dose 10 mg/kg. Conditions: in vivo, 672 h. The gist of the method: as §2
Data set [7] addresses T4, Glucocorticoid receptor (Rattus norvegicus) (UniProt P06536).
T4 sequence (whole entry): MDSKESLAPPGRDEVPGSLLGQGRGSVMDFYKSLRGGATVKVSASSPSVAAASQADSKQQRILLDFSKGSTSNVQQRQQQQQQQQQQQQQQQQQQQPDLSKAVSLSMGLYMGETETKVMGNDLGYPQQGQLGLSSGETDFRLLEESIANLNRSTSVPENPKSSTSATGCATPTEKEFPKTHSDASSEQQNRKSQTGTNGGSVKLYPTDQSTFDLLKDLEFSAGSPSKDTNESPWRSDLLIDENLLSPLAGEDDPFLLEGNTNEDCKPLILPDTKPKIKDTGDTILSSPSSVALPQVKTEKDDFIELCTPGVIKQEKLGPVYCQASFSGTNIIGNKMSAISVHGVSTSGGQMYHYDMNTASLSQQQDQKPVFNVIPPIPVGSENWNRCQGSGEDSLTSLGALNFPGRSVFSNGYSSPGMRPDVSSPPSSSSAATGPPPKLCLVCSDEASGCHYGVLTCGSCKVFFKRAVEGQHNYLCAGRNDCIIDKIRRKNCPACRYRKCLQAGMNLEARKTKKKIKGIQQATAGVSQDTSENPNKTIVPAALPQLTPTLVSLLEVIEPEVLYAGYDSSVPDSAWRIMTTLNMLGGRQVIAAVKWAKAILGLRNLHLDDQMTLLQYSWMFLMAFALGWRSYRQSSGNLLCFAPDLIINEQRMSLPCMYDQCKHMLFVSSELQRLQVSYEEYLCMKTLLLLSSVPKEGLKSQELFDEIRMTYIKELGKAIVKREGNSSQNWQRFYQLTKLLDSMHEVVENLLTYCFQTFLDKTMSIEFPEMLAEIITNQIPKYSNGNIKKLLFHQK
As to the kind of experiment: Activity at endogenous glucocorticoid receptor in rat H42E liver cells assessed as increase in transcriptional activation of phosphoenol pyruvate carboxykinase at 0.01 uM after 24 hrs by RT-PCR. The class given is cell-based. The gist of the method:
(§4)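 H4IIE rat liver cells (endogenous GR) kept in 10% FBS, seeded overnight at 3.5 × 10^5 cells/well, then given vehicle or compound in 10% dextran/charcoal-treated FBS for 24 h. RNA extracted, first-strand cDNA made, real-time PCR run (40 cycles). Target signal divided by 36B4 control gene. Triplicate biological samples and triplicate assays per dose; one-way ANOVA with Dunnett's method.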

In data set [8] the target is T4, Glucocorticoid receptor (Rattus norvegicus). The data set is described as follows: Activity at endogenous glucocorticoid receptor in rat H42E liver cells assessed as increase in transcriptional activation of pyruvate dehydrogenase kinase at 0.1 uM after 24 hrs by RT-PCR. The class given is cell-based. The gist of the method:
as §4

The test system of data set [9] is Mus musculus. The data set is described as follows: Toxicity in Swiss-Webster mouse assessed as increase in body fat at 10 mg/kg after 28 days. In kind it is organism-based. The following applies: in vivo, 672 h. Set-up: dose 10 mg/kg. The gist of the method:
as §1

Data set [10] relates to Mus musculus. As to the kind of experiment: Toxicity in Swiss-Webster mouse assessed as increase in body fat at 30 mg/kg after 28 days. The following applies: in vivo, 672 h. In kind it is organism-based. More on the design: dose 30 mg/kg. The gist of the method: as §1

In data set [1], `C[C@@H]1C[C@H]2[C@@H]3CCC4=CC(=O)C=C[C@]4(C)[C@@]3(F)[C@@H](O)C[C@]2(C)[C@@]1(O)C(=O)CO` yielded an ED50 of 0.1 nM.
For the molecule `COc1c(O)ccc2c1-c1ccc3c(c1/C(=C/c1cccc(C)c1F)O2)C(C)=CC(C)(C)N3`, the Activity entry in the data set listed under Mus musculus [2] and in the data set on Mus musculus [3] was “Toxic” throughout. Further, the Ki (in general, the equilibrium dissociation constant of an inhibitor or competing ligand from its target) was 866 nM on Progesterone receptor and 910 nM at Androgen receptor. In addition, the result in the data set on Mus musculus [4] was Active.
`C[C@]12C=CC(=O)C=C1CC[C@@H]1[C@@H]2[C@@H](O)C[C@@]2(C)[C@H]1CC[C@]2(O)C(=O)CO` [PREDNISOLONE]: the Activity entry in the data set with Mus musculus [5], in the data set on Mus musculus [6], with Mus musculus [3], in the data set on Mus musculus [9] and with Mus musculus [10] was “Toxic” each time. Moreover, the outcome (in [7]; in data set [8]; in the data set with Mus musculus [4]) was Active. Besides, the ED50 in [1] came to 4 nM.
